Here are results for three molecules from ChEMBL document CHEMBL3297671, “Identification and bioactivity of 3-epi-xestoaminol C isolated from the New Zealand brown alga Xiphophora chondrophylla” (J Nat Prod, 2014).

Experiment [1] deals with Staphylococcus aureus. The experiment can be described thus: Antimicrobial activity against Staphylococcus aureus ATCC 25923 assessed as compound level causing less than 2% growth after 16 hrs by serial dilution method. The class given is functional. The settings on record: ATCC 25923, 16 h. The method, boiled down:
(§1)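 Values are read from dose-response curves. No IC50 is calculated where the curve is too steep.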

Experiment [2] deals with Pseudomonas aeruginosa. The experiment can be described thus: Antimicrobial activity against Pseudomonas aeruginosa PAO1 after 16 hrs by serial dilution method. The class given is functional, organism-based.
Experiment [3] deals with Pseudomonas aeruginosa. Put plainly: Antimicrobial activity against Pseudomonas aeruginosa PAO1 assessed as compound level causing less than 2% growth after 16 hrs by serial dilution method. It counts as functional.
The test system of experiment [4] is Escherichia coli. The experiment can be described thus: Antimicrobial activity against Escherichia coli ATCC 25922 after 16 hrs by serial dilution method. The class given is functional, organism-based. As to conditions: ATCC 25922, 16 h.
In experiment [5] the test system is Escherichia coli. The experiment can be described thus: Antimicrobial activity against Escherichia coli ATCC 25922 assessed as compound level causing less than 2% growth after 16 hrs by serial dilution method. The class given is functional. As to conditions: ATCC 25922, 16 h.
For experiment [6], the system named is Staphylococcus aureus. Put plainly: Antimicrobial activity against Staphylococcus aureus ATCC 25923 after 16 hrs by serial dilution method. As to conditions: ATCC 25923, 16 h. It counts as functional, organism-based.
Experiment [7] relates to Saccharomyces cerevisiae. Put plainly: Antimicrobial activity against Saccharomyces cerevisiae after 16 hrs by serial dilution method. It counts as functional, organism-based. In short, it runs like this:
as §1

Experiment [8] has as its system Saccharomyces cerevisiae. The experiment can be described thus: Antimicrobial activity against Saccharomyces cerevisiae assessed as compound level causing less than 2% growth after 16 hrs by serial dilution method. The class given is functional. The method, boiled down: as §1
Experiment [9] deals with HL-60. Put plainly: Cytotoxicity against human HL60 cells after 48 hrs by MTT assay. It counts as functional, cell-based. The settings on record: HL-60, 48 h. (Tetrazolium assays rely on reduction of a dye to a coloured formazan, in cell work by metabolically active cells.)
Experiment [10] concerns HL-60. The experiment can be described thus: Cytotoxicity against human HL60 cells assessed as compound level causing less than 2% growth after 48 hrs by MTT assay. The class given is functional.
Experiment [11] in a line: Cytotoxicity against human HEK cells assessed as compound level causing less than 2% growth after 48 hrs by MTT assay. It counts as functional, HEK293.
The nature of experiment [12]: Cytotoxicity against human HEK cells after 48 hrs by MTT assay. The settings on record: HEK293, 48 h. It counts as functional, cell-based.

Each structure is given as a SMILES string. ≈ marks a conversion by molar mass, not a printed value. Calls of active or inactive are those of the source. The rule behind the calls is not given here.

The term IC50 denotes the concentration needed to halve the response being measured. As for `CN(C)[C@@H]1C(O)=C(C(N)=O)C(=O)[C@@]2(O)C(O)=C3C(=O)c4c(O)cccc4[C@@](C)(O)[C@H]3C[C@@H]12` [TETRACYCLINE], the MIC in the experiment on Staphylococcus aureus [1] was 62.5 µM (≈ 27.8 µg/mL); in the experiment on Pseudomonas aeruginosa [3] (PAO1, 16 h), greater than 500 µM; with Escherichia coli [5], no less than 500 µM. Further, the IC50 with Pseudomonas aeruginosa [2] (Pseudomonas aeruginosa, PAO1, 16 h, read-out: IC50) turned out to be 143 µM; in the experiment on Escherichia coli [4] it was 26.4 µM; with Staphylococcus aureus [6] it was 5.7 µM.
In the experiment on Saccharomyces cerevisiae [7], `C[C@@H]1C[C@@H]([C@H](O)CC2CC(=O)NC(=O)C2)C(=O)[C@@H](C)C1` [CYCLOHEXIMIDE] gave an IC50 of 0.04 µM. The MIC in the experiment on Saccharomyces cerevisiae [8] came out at 1 µM (≈ 0.281 µg/mL).
As to `CCCCCCCCCCC[C@H](O)[C@H](C)N`, the MIC in the experiment with Staphylococcus aureus [1] came to 65.1 µM (≈ 14.9 µg/mL); in the experiment on HL-60 [10] it was 32.7 µM (≈ 7.5 µg/mL); in [11], 32.7 µM (≈ 7.5 µg/mL); in the experiment with Escherichia coli [5], 32.6 µM (≈ 7.48 µg/mL). In addition, the IC50 result is “Not Active” with Pseudomonas aeruginosa [2]; 8.8 µM with HL-60 [9]; 17.1 µM with Saccharomyces cerevisiae [7]; 18 µM in experiment [12]; 17 µM with Staphylococcus aureus [6]. In addition, the MIC entry in the experiment on Pseudomonas aeruginosa [3] and in the experiment with Saccharomyces cerevisiae [8] was “inactive” throughout.
